Screens from PubChem.
TRPC6 inhibitor = blocks the mouse TRPC6 cation channel. B-score at 10 µM. 1.1% of 310,000 active. Q61143. HEK293-TRPC6, membrane potential dye, ACh-evoked depolarization; hits give low values. AID 2553;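 active means B-score under library mean minus 3 SD, initial fluorescence not abnormally high, positive integrated signal ratio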;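 further: B-score derived from integrated fluorescence ratio over the kinetic read; more negative B-score means stronger inhibition of depolarization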
TRPC4 PAM = allosterically enhances the mouse TRPC4 cation channel; HEK293 TRPC4beta/mu-opioid, DAMGO EC20, Fluo-4 Ca2+ flux; hits give high values; B-score at 10 µM; 0.42% of 310,000 active; AID 2227;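 active means B-score of calcium response area above 5 SD of library B-scores, with initial fluorescence ratio within 5 SD of library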;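 further: B-score of integrated fluorescence ratio over time as area under calcium response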
Target sequence (Q9QUQ5 whole entry, looked up): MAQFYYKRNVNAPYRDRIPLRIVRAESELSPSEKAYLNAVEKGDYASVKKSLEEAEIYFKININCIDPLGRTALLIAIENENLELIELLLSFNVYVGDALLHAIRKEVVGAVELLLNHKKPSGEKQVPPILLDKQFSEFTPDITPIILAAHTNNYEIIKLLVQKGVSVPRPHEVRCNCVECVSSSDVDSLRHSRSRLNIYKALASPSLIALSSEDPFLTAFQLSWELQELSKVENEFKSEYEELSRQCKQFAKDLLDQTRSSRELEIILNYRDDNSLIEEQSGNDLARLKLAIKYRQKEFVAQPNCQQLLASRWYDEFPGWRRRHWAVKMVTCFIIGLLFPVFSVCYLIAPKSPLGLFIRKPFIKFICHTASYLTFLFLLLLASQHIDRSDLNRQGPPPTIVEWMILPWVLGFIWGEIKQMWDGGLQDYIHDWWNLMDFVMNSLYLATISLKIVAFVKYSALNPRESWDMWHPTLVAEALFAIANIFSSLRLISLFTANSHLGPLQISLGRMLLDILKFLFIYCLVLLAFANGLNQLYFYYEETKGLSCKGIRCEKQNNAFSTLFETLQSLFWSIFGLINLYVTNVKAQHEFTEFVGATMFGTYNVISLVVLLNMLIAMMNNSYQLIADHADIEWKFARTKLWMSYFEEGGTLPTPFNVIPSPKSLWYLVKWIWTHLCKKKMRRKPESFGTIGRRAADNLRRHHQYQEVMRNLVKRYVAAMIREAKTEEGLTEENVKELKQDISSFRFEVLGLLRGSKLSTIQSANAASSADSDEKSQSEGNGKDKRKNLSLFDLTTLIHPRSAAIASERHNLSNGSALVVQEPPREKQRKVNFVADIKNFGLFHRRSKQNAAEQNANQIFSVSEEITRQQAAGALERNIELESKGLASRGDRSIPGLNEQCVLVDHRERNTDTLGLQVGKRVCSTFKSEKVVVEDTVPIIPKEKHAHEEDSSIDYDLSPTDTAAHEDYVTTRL
TRPC4 block = TRPC4 (mouse) channel inhibition. Q9QUQ5. HEK293 TRPC4beta/mu-opioid, DAMGO-evoked Fluo4 calcium flux; hits give low values. B-score at 10 µM. 0.39% of 300,000 active;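 active means B-score over 3 SD under the library average, no early fluorescence shift, positive overall ratio signal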
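test system = HEK293 cells with stable TRPC4beta plus mu-opioid receptor expression | detection = Fluo4 Ca2+ flux fluorescence | read-out = integrated fluorescence ratio relative to baseline, converted to per-well B score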
TRPC6 activator = activates the mouse TRPC6 cation channel. Q61143. HEK293-TRPC6 membrane potential dye fluorescence; hits give high values. B-score at 10 µM. 0.13% of 310,000 active. AID 2550;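 active means B-score of the integrated fluorescence ratio above library mean plus 3 SD, and starting fluorescence ratio within library mean plus 5 SD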;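 further: higher score means more depolarization so channel activation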
TRPC4 act = TRPC4 (mouse) channel activation; HEK293 TRPC4beta/mu-opioid, Fluo4 calcium fluorescence; hits give high values; 0.49% of 310,000 active; B-score at 10 µM; AID 2237; Q9QUQ5;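 active means B-score above 5 SD of library B-scores, and initial fluorescence ratio not above library mean plus 5 SD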;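 further: positive B-score marks a calcium rise read as TRPC4 activation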
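Test system: HEK293 cells stably co-expressing mouse TRPC4beta and mu-opioid receptor | Schedule: Fluo4 dye loading 45 min at room temperature, 110 s recording | Measured by: Kinetic Fluo4 calcium fluorescence, 5 s baseline at 1 Hz | Evaluation: B score of integrated ratio | Controls: Buffer (low) and maximal DAMGO (high)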
An asterisk follows results filed as active; i = inactive. An excerpt weighted towards active compounds, which were near 2.3% of everything screened.

SMILES	TRPC6 inhibitor	TRPC4 PAM	TRPC4 block	TRPC6 activator	TRPC4 act
O=C(O)CCC(=O)N1CCN(c2nc3ccccc3s2)CC1	i	20*	i	i	i
O=C(O)c1ccc(N/N=C/c2ccc(-c3cccc(Cl)c3)o2)cc1	i	i	-6*	i	i
c1ccc(-c2csc3ncnc(NCCN4CCOCC4)c23)cc1	i	i	i	i	i
Cc1cc(C)c(C(=O)NCC(=O)c2ccccc2)c(C)c1	i	i	i	i	i
Cc1ccc(S(=O)(=O)Nc2cccc(C(=O)NCC(c3ccco3)N3CCCC3)c2)cc1F (stereo unspecified)	i	i	-6*	i	53*
Cc1ccc(C2(CCNCc3ccc(N(C)C)cc3)CCOC(C(C)C)C2)cc1 (stereo unspecified)	i	i	i	i	111*
CCc1nc(SCC(=O)Nc2ccc(N(C)C)cc2)c2ccccc2n1	i	i	i	i	i
CC1CCN(CCc2nc3cc(NS(=O)(=O)c4ccccc4)ccc3n2C)CC1	i	i	i	i	i
COc1ccc(C(=O)C2CCCN(Cc3ccc(Sc4nncn4C)o3)C2)cc1F (stereo unspecified)	i	i	i	i	131*
Cc1ccc2oc(=O)c3cnn(CC(=O)NC4CCN(Cc5ccccc5)CC4)c3c2c1	i	i	i	i	107*
O=C(Nc1nc(-c2ccccn2)cs1)c1cccc(-n2cnnn2)c1	i	13*	i	i	i
CC[C@H](C)[C@H](NC(=O)OCc1ccccc1)C(=O)Nc1ccc(NC(C)=O)cc1	i	i	i	i	i
Cc1cc(C)c2sc(NC(=O)C3=COCCO3)nc2c1	i	i	i	i	i
Cc1cc(C(=O)N/N=C\c2cc(C(C)(C)C)ccc2O)n[nH]1	i	i	-6*	i	i
CCCN1C2=NCCN2c2cc(C)c(C)cc21	i	i	-7*	i	i
O=C(CCC(=O)NNc1nc2ccccc2c2nc(-c3ccccc3)nn12)NCCCN1CCOCC1	i	i	i	i	i
Cc1cc(C[n+]2cc(Cl)ccc2N)c2ncccc2c1	i	i	i	i	i
CCOC(=O)C1(Cc2ccccc2)CCN(Cc2cccn2-c2nccs2)CC1	i	i	i	i	46*
CCN(CC)S(=O)(=O)c1ccc(NC(=O)CO/N=C(\N)c2ccccc2)cc1	i	i	i	i	i
OC1(c2ccccc2)CN(c2ccccc2)C2=[N+]1CCS2 (stereo unspecified)	i	i	-9*	i	72*
CCN(CC)CCCNC(=O)CCC(=O)Nc1ccc2nc(N3CCCCC3)cc(C)c2c1	i	i	i	i	i
COc1ccc2nc(/N=C(\N)NC(=O)C(C)(C)C)nc(C)c2c1	i	i	i	i	i
Cc1ccc(C(C(=O)NC(C)(C)C)N(C(=O)CCC(=O)Nc2ccccn2)c2ccccc2F)cc1 (stereo unspecified)	i	i	-8*	i	i
CC(=O)Oc1ccc(C(=O)Nc2cc(C)on2)cc1	i	i	i	i	i
O=C1CCN(c2ccc([N+](=O)[O-])cc2F)CC1	i	i	i	i	i
SMILES	TRPC6 inhibitor	TRPC4 PAM	TRPC4 block	TRPC6 activator	TRPC4 act
CCOc1ccccc1C(=O)Nc1cccc2cccnc12	i	i	i	i	i
CCCn1c(N)c(N(CCOC)C(=O)CSCC(=O)Nc2cccc(C)c2)c(=O)[nH]c1=O	i	i	i	i	i
Cc1cc(C)nc(/N=C(\N)Nc2cccc(OCc3ccccc3)c2)n1	-5.4*	i	i	i	i
CCc1ccc(NC(=O)C(=O)NCC2CCCN2S(=O)(=O)c2ccccc2)cc1 (stereo unspecified)	i	i	i	i	i
CCN(CC)CCN1C(=O)C2C(C(=O)Nc3ccc(C(C)C)cc3)C3C=CC2(O3)C1C(=O)NC1CCCCC1 (stereo unspecified)	i	i	-6*	i	63*
O=C(c1cc(COc2ccccc2)on1)N1CCCC(CN2CCOCC2)C1 (stereo unspecified)	i	i	i	i	i
O=C(COC(=O)c1ccccn1)Nc1nc(-c2ccccc2)cs1	i	i	-6*	i	i
CC(C)Cc1csc(NC(=O)c2ccc(Cl)cc2)c1C(=O)O	i	i	i	i	48*
CCC/C=N/NC(=O)C1COc2ccccc2O1 (stereo unspecified)	i	i	i	i	i
COc1ccc(CSCCN)cc1Cl	i	i	i	i	103*
Cc1ccc(CN(C)C(=O)C2CCC(=O)N(CC3CCCCC3)C2)o1 (stereo unspecified)	i	i	i	i	i
Nc1cc(N2CCCCC2)c(Cl)cc1[N+](=O)[O-]	i	i	i	i	i
Cc1ccc(/C=C/C(=O)c2ccc(O)cc2)cc1	i	i	-6*	i	i
COCC(=O)N(C)c1nnc(-c2cnccn2)s1	i	i	i	i	i
CCCNC(=O)c1ccc(N2CCC3(CC2)CC(c2ccccc2)=NO3)c(NC(=O)Cc2ccc(F)cc2)c1	i	i	i	i	i
CC(C)=CCCC(C)CN1CCC(n2nccc2NC(=O)C2CCCC2)CC1 (stereo unspecified)	i	i	-5*	i	i
CCOC(=O)c1cc(C#N)c(Oc2ccc(F)cc2)nc1-c1ccccc1	i	i	-5*	i	i
Cc1ccc(NC(=O)CN(C)C(=O)Cn2ccsc2=N)cc1	i	i	i	i	i
CCCCCSc1nnc2c(n1)OC(c1cccn1C)N(C(C)=O)c1ccccc1-2 (stereo unspecified)	i	i	i	i	193*
CCOC(=O)C1CCN(c2ncnc3c(C)csc23)CC1	i	i	i	i	i
CCOc1ccc(NC(=O)N(CCN(C)C)C(C)c2cccnc2)cc1 (stereo unspecified)	i	i	i	i	i
CCc1noc(C)c1C(=O)Nc1ccc(Cl)c(S(=O)(=O)N2CCCCC2)c1	i	i	i	i	i
COc1ccc(-c2csc3ncnc(N4CCN(c5ccccc5[N+](=O)[O-])CC4)c23)cc1	i	i	i	i	i
COC(=O)c1ccc(NC(=O)CCN2CCN(Cc3ccccc3)CC2)cc1	i	27*	i	i	i
O=C(Cn1nc(-c2ccccc2)ccc1=O)NCCN1CCN(Cc2ccccc2)CC1	i	19*	i	i	i
